Test results from PubChem BioAssay.
Records with an inconclusive call do not appear. Active and inactive are the calls of the source.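 How the source made its calls, unless noted: active means inhibition over a set limit, the all-compound mean plus 3 SD, in both replicate runs; inconclusive means over that limit in just one replicate run; inactive means at or under that limit in both runs.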

Tests used:
[1] = S. cerevisiae growth inhibition in permissive medium (OD615), pilot counter-assay for S. cerevisiae lifespan shortening project, permissive growth control (AID 705;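 active means growth inhibition above 25% in both replicates, a cutoff set 3 SD above the mean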); conditions: OD615, 24 h, at 10 µM, active compounds read high
Method in brief: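 assay system = Saccharomyces cerevisiae strain carrying genetically modified DeaD replicative-lifespan system | medium = SC raffinose/galactose permissive medium | dosing = 10 µM single dose, 0.25% DMSO | schedule = 24 h compound exposure at 30 °C after 4 h pre-growth | measured by = OD at 615 nm | read-out basis = growth inhibition from lowered OD615 after 24 h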

[2] = S. cerevisiae growth inhibition in restrictive medium, OD615, pilot screen, restrictive growth control, yeast lifespan reduction project (AID 706;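 active means growth inhibition above a set limit, 3 SD over mean compound inhibition, in both replicates, cut at about 43% in these data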;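 further: modified DeaD lifespan yeast strain shifted to restrictive glucose medium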); conditions: OD615, 48 h, at 10 µM, active compounds read high
Method in brief: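 Buffer or medium: CSMM-D glucose medium. Material: genetically modified Saccharomyces cerevisiae, DeaD replicative lifespan assay strain. Times: 48 h compound exposure at 30 °C. Measured by: optical density at 615 nm.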

[3] = doxorubicin toxicity protection in MRP-1 cells – H69AR cells, CellTiter-Glo, duplicate, MRP-1 activator project, pilot screen (AID 807;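 active means viability increase at or above a cutoff of the median across tested compounds plus 3 SD, cut at about 8.5% in these data, passing the limit was not always enough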;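 further: compound pretreatment 18-22 h then 72 h combined with doxorubicin; 0% = doxorubicin alone and 100% = vehicle without doxorubicin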); conditions: H69AR viability with doxorubicin, CellTiter-Glo luminescence; at 10 µM; active compounds read high
[4] = viability of HCT116 without oncogenic beta-catenin – human colon tumor cells, pilot screen (AID 823;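 active means cell viability at or below a set limit in both duplicate runs, the limit being the all-compound median minus 4 SD, cut at about 23% in these data, passing the limit was not always enough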;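 further: 0% = wells killed by 20 µM Hyamine and 100% = untreated DMSO cell wells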); conditions: HCT116 beta-catenin knockout viability, CellTiter-Glo, 60 h; at 10 µM; active compounds read low
[5] = viability of PTEN-null HCT116 cells – cell-based, HCT116 clonal line, CellTiter-Glo, pilot screen (AID 824;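 active means viability at or below 27.92% in each of two runs, the all-compound median minus 4 SD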;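 further: 0% = 20 µM Hyamine control and 100% = vehicle cell control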); conditions: HCT116 PTEN-deleted viability, 60 h, at 10 µM, active compounds read low
[6] = RAM pathway blockade in budding yeast – dse1pr::URA3 reporter, 5-FOA selection, pilot screen (AID 869);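 further: 0% = DMSO wells with no growth and 100% = 10 µM 1-NA-PP1 with full growth; RAM network block rescues cells from 5-FOA so hits raise OD615 growth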; conditions: S. cerevisiae dse1pr::URA3 5-FOA growth, OD615, 2 d; at 10 µM; active compounds read high; strain carries analog-sensitive mutant Cbk1 kinase
[7] = RAM signaling pathway blockade in yeast – S. cerevisiae, Pdr1DBD-CYC8 efflux-inhibited sensitized strain, primary screen (AID 1298;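 active means RAM network inhibition above 8.4% in each of two replicates, 3 SD over the compound average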;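 further: 0% = DMSO untreated cells without growth and 100% = 10 µM 1-NA-PP1 full growth; higher means more yeast growth rescued from 5-FOA killing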); conditions: S. cerevisiae cbk1-as DSE1-URA3 strain, 5-FOA growth OD615, 2 d; at 50 µM; active compounds read high

CCN(CC)CCNC(=O)c1cn(CC)c2ccc(S(=O)(=O)N(C)C)cc2c1=O
inactive: growth inhibition [1] 0.365% | growth inhibition [2] 8.34% | viability increase [3] -1.41% | viability [4] 106% | viability [5] 101% | inhibition [6] 2.2% | RAM network inhibition [7] 2.04%

Cc1cc(-c2ccccc2)n2ncc(C#N)c2n1
inactive: growth inhibition [1] -0.51% | growth inhibition [2] 2.26% | viability increase [3] -1.18% | viability [4] 103% | viability [5] 98.8% | inhibition [6] 1.17% | RAM network inhibition [7] 2.36%

Cn1nc(-c2ccc(Cl)cc2)c2cc(C(=O)N3CCN(c4ccccc4)CC3)sc21
inactive: growth inhibition [1] -0.325% | growth inhibition [2] -3.28% | viability increase [3] -5.26% | viability [4] 71.2% | viability [5] 72.2% | inhibition [6] 3.44% | RAM network inhibition [7] 5.19%

CCCCCOc1ccc(NC(=O)CCCC(=O)O)cc1
inactive: growth inhibition [1] -3.13% | growth inhibition [2] 2.42% | viability increase [3] -0.75% | viability [4] 91.1% | viability [5] 97.8% | inhibition [6] -0.545% | RAM network inhibition [7] 1.02%

Cc1cc(C(=O)OCc2nnc(-c3ccccc3)o2)c(C)n1-c1ccccc1
inactive: growth inhibition [1] -4.06% | growth inhibition [2] -12% | viability increase [3] -1.07% | viability [4] 84.4% | viability [5] 80.6% | inhibition [6] 0.125% | RAM network inhibition [7] 2.44%

O=C(NCc1ccc(F)cc1)C1CCC(=O)N1CCc1ccccc1 (configuration not stated)
inactive: growth inhibition [1] -5.54% | growth inhibition [2] 7.93% | viability increase [3] -0.77% | viability [4] 96.4% | viability [5] 93.2% | inhibition [6] 0.22% | RAM network inhibition [7] -1.59%

O=C(Cn1c2c(c(-c3ccccc3)cc1=O)CCCC2)N1CCCCCC1
inactive: growth inhibition [1] -10.5% | growth inhibition [2] -10.3% | viability increase [3] -3.64% | viability [4] 48.8% | viability [5] 49% | inhibition [6] 1.49% | RAM network inhibition [7] -0.37%

COc1ccc(S(=O)(=O)N2CC(C)N(S(=O)(=O)c3ccc(OC)cc3)CC2C)cc1 (configuration not stated)
inactive: growth inhibition [1] -4.74% | growth inhibition [2] 0.035% | viability increase [3] -2.77% | viability [4] 93.2% | viability [5] 102% | inhibition [6] 1.73% | RAM network inhibition [7] 5.94%

CC(=O)N=C1SC2CS(=O)(=O)CC2N1c1c(Cl)cccc1Cl (configuration not stated)
inactive: growth inhibition [1] 5.46% | growth inhibition [2] 3.7% | viability increase [3] -1.41% | viability [4] 99.4% | viability [5] 94.2% | inhibition [6] 0.405% | RAM network inhibition [7] -0.17%

O=C(CN1CC(c2ccccc2)CC1=O)Nc1ccc2c(c1)OCO2 (configuration not stated)
inactive: growth inhibition [1] -7.38% | growth inhibition [2] 0.29% | viability increase [3] -1.16% | viability [4] 98% | viability [5] 101% | inhibition [6] 0.205% | RAM network inhibition [7] 1.31%

CC(=O)Nc1ccc(S(=O)(=O)Nc2nc(C)cc(-n3nc(C)cc3C)n2)cc1
inactive: growth inhibition [1] -8.39% | growth inhibition [2] -6.55% | viability increase [3] -1.84% | viability [4] 102% | viability [5] 102% | inhibition [6] 1.25% | RAM network inhibition [7] 2.89%

CCCC1(C(=O)O)NC(c2ccccc2O)C2C(=O)N(c3cccc(Cl)c3)C(=O)C21 (configuration not stated)
inactive: growth inhibition [1] 6.45% | growth inhibition [2] 7.74% | viability increase [3] 0.1% | viability [4] 107% | viability [5] 94.5% | inhibition [6] 0.955% | RAM network inhibition [7] 0.05%

CCC(Oc1ccccc1)C(=O)Nc1cc(C)on1 (configuration not stated)
inactive: growth inhibition [1] -8.55% | growth inhibition [2] -7.2% | viability increase [3] -0.57% | viability [4] 108% | viability [5] 90.2% | inhibition [6] 0.86% | RAM network inhibition [7] 0.2%

CN(CCNC(=O)C1CC(=O)N(C2CCCC2)C1)Cc1ccccc1 (configuration not stated)
inactive: growth inhibition [1] -2.86% | growth inhibition [2] 0.485% | viability increase [3] -0.98% | viability [4] 98.6% | viability [5] 98.3% | inhibition [6] 0.74% | RAM network inhibition [7] 0.52%

Cc1ccc(C(=O)CSc2nnc(-c3cccs3)n2C)o1
inactive: growth inhibition [1] 1.85% | growth inhibition [2] 28.1% | viability increase [3] -3.5% | viability [4] 108% | viability [5] 108% | inhibition [6] 0.5% | RAM network inhibition [7] 3.7%

Cn1cccc1Cc1nnc(SCC(=O)NCc2ccccc2Cl)n1-c1ccc(F)cc1
inactive: growth inhibition [1] -7.31% | growth inhibition [2] 9.87% | viability increase [3] -5% | viability [4] 87% | viability [5] 86.5% | inhibition [6] 1.92% | RAM network inhibition [7] 8.74%

Brc1cccc(-c2nnc3sc(CNCc4ccco4)cn23)c1
inactive: growth inhibition [1] 1.61% | viability increase [3] -4.13% | viability [4] 94.2% | viability [5] 99.3% | inhibition [6] 1.97% | RAM network inhibition [7] 8.75%
active: growth inhibition [2] 47.3%

CCOC(=O)N1CCC(NC(=O)Cn2cc3c(n2)CCCC3)CC1
inactive: growth inhibition [1] -1.57% | growth inhibition [2] -0.65% | viability increase [3] -3.35% | viability [4] 107% | viability [5] 92.5% | inhibition [6] 2.6% | RAM network inhibition [7] 2.81%

COc1ccc(CCNS(=O)(=O)c2ccc3c(c2)oc(=O)n3C)cc1OC
inactive: growth inhibition [1] -5.33% | growth inhibition [2] -1.19% | viability increase [3] -0.83% | viability [4] 105% | viability [5] 94.2% | inhibition [6] 2.37% | RAM network inhibition [7] 0.8%

O=C1CC(C(=O)Nc2nccs2)C(c2ccccc2)O1 (configuration not stated)
inactive: growth inhibition [1] -4.84% | growth inhibition [2] -14.8% | viability increase [3] -0.76% | viability [4] 107% | viability [5] 99.3% | inhibition [6] 0.94% | RAM network inhibition [7] 0.09%

Cn1c(NC(=O)c2ccccc2Br)cc(=O)n(C)c1=O
inactive: growth inhibition [1] -9.54% | growth inhibition [2] -19.3% | viability increase [3] -3.97% | viability [4] 105% | viability [5] 94.5% | inhibition [6] 1.15% | RAM network inhibition [7] 0.36%

CC1CCc2c(sc3nc(SCc4nc(-c5ccccc5)no4)n(C)c(=O)c23)C1 (configuration not stated)
inactive: growth inhibition [1] -3.38% | growth inhibition [2] -5.98% | viability increase [3] 1.25% | viability [4] 94% | viability [5] 89% | inhibition [6] 2.21% | RAM network inhibition [7] 2.32%

CC1CC(C)CN(S(=O)(=O)c2ccc(NC(=O)C3COc4ccccc4O3)cc2)C1 (configuration not stated)
inactive: growth inhibition [1] -14.1% | growth inhibition [2] -24.7% | viability increase [3] -7.35% | viability [4] 53.9% | viability [5] 54.7% | inhibition [6] 3.38% | RAM network inhibition [7] 2.76%

O=C(C1CCN(c2ncnc3c2sc2cccc(F)c23)CC1)N1CCOCC1
inactive: growth inhibition [1] 0.06% | growth inhibition [2] 2.17% | viability increase [3] -6.73% | viability [4] 77.2% | viability [5] 76.8% | inhibition [6] 3.08% | RAM network inhibition [7] 1.81%

Cn1c(Cn2c(=O)sc3ccccc32)nnc1SCC(=O)N1CCCc2ccccc21
inactive: growth inhibition [1] -4.97% | growth inhibition [2] 0.455% | viability increase [3] -3.71% | viability [4] 96.5% | viability [5] 95.1% | inhibition [6] 1.82% | RAM network inhibition [7] 6.16%

Cc1ccc2oc(=O)c3cc(C(=O)NCCN4CCN(C)CC4)sc3c2c1
inactive: growth inhibition [1] -0.32% | growth inhibition [2] -8.46% | viability increase [3] -1.81% | viability [4] 85.5% | viability [5] 83.5% | inhibition [6] 0.16% | RAM network inhibition [7] 0.45%

O=C(Cn1nc(-c2ccc(Cl)cc2)ccc1=O)NCCN1CCOCC1
inactive: growth inhibition [1] -3.21% | growth inhibition [2] -12.3% | viability increase [3] -1.27% | viability [4] 100% | viability [5] 100% | inhibition [6] 0.355% | RAM network inhibition [7] 7.69%

CCc1nc2oc(C(=O)c3ccccc3)c(N)c2c2c1COC(C)(C)C2
inactive: growth inhibition [1] -10.5% | growth inhibition [2] -9.15% | viability increase [3] -4.48% | viability [4] 81.6% | viability [5] 80.1% | inhibition [6] 0.79% | RAM network inhibition [7] 0.85%

CCc1cc2c(NCC3CCCO3)ncnc2s1 (configuration not stated)
inactive: growth inhibition [1] 2.17% | growth inhibition [2] 9.07% | viability increase [3] 0.8% | viability [4] 102% | viability [5] 95.6% | inhibition [6] 0.34% | RAM network inhibition [7] 4.46%

COC(=O)C1CCN(C(=O)c2ccccc2NC(C)=O)CC1
inactive: growth inhibition [1] -12% | growth inhibition [2] -16.4% | viability increase [3] -0.52% | viability [4] 101% | viability [5] 99.6% | inhibition [6] -0.23% | RAM network inhibition [7] 2.21%

CCOC(=O)Cn1c(CN2CC(C)OC(C)C2)nc2c1c(=O)n(C)c(=O)n2C (configuration not stated)
inactive: growth inhibition [1] 3.12% | growth inhibition [2] 8.5% | viability increase [3] 0.25% | viability [4] 95.2% | viability [5] 95% | inhibition [6] -0.31% | RAM network inhibition [7] -1.12%

CCCOc1ccc(N2C(=O)CC(N3CCN(c4ccccc4OC)CC3)C2=O)cc1 (configuration not stated)
inactive: growth inhibition [1] 0.31% | growth inhibition [2] -41.2% | viability increase [3] 0.03% | viability [4] 97.6% | viability [5] 90.8% | inhibition [6] 2.04% | RAM network inhibition [7] 5.49%

O=C1C(Cl)=C(N2CCOCC2)C(=O)N1c1ccccc1Cl
inactive: growth inhibition [1] -8.11% | growth inhibition [2] -4.76% | viability increase [3] -2.16% | viability [4] 99.2% | viability [5] 103% | inhibition [6] 0.045% | RAM network inhibition [7] 4.96%

COc1ccc(Cl)cc1N1C(=O)C2CCCN2C1c1ccccc1F (configuration not stated)
inactive: growth inhibition [1] 2.31% | growth inhibition [2] -4.76% | viability increase [3] -3.84% | viability [4] 93% | viability [5] 95.1% | inhibition [6] 1.41% | RAM network inhibition [7] 1.3%

O=C(NCCCN1CCCC1=O)c1ccccc1NS(=O)(=O)c1ccc(F)cc1
inactive: growth inhibition [1] -7.5% | growth inhibition [2] -22% | viability increase [3] -2.44% | viability [4] 88.9% | viability [5] 94.1% | inhibition [6] 1.57% | RAM network inhibition [7] 5.37%

O=C(Nn1nnnc1Nc1ccccc1)C12CC3CC(CC(C3)C1)C2
inactive: growth inhibition [1] -3.62% | growth inhibition [2] -2.85% | viability increase [3] -5.83% | viability [4] 85.2% | viability [5] 86.5% | inhibition [6] 2.17% | RAM network inhibition [7] 4.63%
